# What was measured:
# Staphylococcus aureus = assay: Antimicrobial activity against Staphylococcus aureus UAMS1 incubated for 16 hrs by CLSI based method; format: functional; details: UAMS1, 16 h
# [1] = Inhibition of Staphylococcus aureus topoisomerase 4 assessed as reduction in decatenation of kDNA at 100 to 500 uM by gel electrophoresis method
# Procedure, shortened: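 Compounds were in DMSO, with water or DMSO as vehicle controls. Reactions were stopped with STEB plus chloroform:isoamyl alcohol and run on 1% agarose TAE gels stained with ethidium bromide. IC50 was taken from densitometry against reactions with and without enzyme.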
# DNA gyrase = DNA gyrase (Staphylococcus aureus, UniProt P0A0K8+P20831); assay: Inhibition of Staphylococcus aureus DNA gyrase assessed as reduction in enzyme-catalyzed supercoiling of relaxed circular pBR322 DNA by agarose gel electrophoresis; format: protein-complex assay
# DNA gyrase, sequence (P0A0K8 whole entry): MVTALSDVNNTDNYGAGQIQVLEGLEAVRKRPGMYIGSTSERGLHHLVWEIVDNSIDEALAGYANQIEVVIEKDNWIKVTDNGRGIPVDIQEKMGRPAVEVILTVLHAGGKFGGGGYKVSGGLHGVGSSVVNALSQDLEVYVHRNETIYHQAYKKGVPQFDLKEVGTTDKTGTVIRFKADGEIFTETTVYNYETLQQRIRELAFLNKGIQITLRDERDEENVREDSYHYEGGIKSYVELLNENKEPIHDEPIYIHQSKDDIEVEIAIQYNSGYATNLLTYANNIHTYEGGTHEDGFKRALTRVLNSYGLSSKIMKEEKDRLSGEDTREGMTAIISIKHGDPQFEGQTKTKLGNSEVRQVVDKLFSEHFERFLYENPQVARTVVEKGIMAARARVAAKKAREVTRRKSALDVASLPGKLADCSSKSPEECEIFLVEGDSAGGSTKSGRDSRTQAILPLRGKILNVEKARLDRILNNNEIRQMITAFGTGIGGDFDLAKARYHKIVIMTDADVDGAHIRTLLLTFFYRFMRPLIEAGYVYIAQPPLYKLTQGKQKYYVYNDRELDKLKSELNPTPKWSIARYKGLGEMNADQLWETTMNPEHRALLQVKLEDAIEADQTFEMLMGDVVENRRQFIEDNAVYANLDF
# DNA gyrase, sequence (P20831 whole entry): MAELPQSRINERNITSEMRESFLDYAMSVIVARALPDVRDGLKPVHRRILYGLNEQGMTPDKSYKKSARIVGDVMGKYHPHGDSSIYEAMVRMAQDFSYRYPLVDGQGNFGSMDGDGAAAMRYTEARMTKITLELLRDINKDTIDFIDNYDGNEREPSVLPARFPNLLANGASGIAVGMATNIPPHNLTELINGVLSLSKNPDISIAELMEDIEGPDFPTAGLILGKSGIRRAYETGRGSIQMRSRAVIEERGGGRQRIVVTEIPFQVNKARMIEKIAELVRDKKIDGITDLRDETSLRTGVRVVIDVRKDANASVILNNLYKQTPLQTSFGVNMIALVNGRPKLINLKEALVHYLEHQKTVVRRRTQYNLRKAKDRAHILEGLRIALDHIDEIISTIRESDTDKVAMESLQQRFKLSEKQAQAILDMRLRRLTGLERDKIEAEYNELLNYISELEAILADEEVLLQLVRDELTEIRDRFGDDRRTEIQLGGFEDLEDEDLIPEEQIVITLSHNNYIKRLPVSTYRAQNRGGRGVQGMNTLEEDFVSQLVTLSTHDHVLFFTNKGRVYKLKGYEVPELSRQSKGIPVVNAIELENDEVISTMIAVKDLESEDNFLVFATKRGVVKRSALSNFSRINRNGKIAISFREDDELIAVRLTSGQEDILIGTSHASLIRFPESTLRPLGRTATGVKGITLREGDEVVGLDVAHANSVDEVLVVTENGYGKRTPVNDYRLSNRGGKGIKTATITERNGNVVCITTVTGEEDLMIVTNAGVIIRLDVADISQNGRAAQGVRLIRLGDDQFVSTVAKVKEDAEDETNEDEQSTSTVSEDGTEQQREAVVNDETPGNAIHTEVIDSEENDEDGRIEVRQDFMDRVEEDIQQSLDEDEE
# Procedure, shortened: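 Recombinant S. aureus gyrase kit, 0.5 U enzyme, relaxed pBR322 (250 ng/μL) in 40 mM HEPES·KOH pH 7.6, 10 mM Mg acetate, 10 mM DTT, 2 mM ATP, 500 mM K glutamate, 0.5 mg/mL albumin; 37 °C, 30 min.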
smiles,measurement,setting,value
O=C(O)c1ccccc1CN1CCC(C(O)(c2ccccc2)c2ccccc2)CC1,MIC,Staphylococcus aureus,> 256 µg/mL
CC(C)(C)c1ccc(C(O)CN2CCC(C(O)(c3ccccc3)c3ccccc3)CC2)cc1 (stereo not drawn),IC50,[1],100 µM
same,MIC,Staphylococcus aureus,16 µg/mL
CC(C)(C)c1ccc(OCCCN2CCC(C(O)(c3ccccc3)c3ccccc3)CC2)cc1,IC50,DNA gyrase,100 µM
same,IC50,[1],> 333 µM
OC(c1ccccc1)(c1ccccc1)C1CCN(Cc2cccc(-c3ccccc3)c2)CC1,MIC,Staphylococcus aureus,64 µg/mL
CC(C)c1ccc(C(O)CCCN2CCC(C(O)(c3ccccc3)c3ccccc3)CC2)cc1 (stereo not drawn),IC50,[1],273 µM
same,MIC,Staphylococcus aureus,32 µg/mL
OC(CCCN1CCC(C(O)(c2ccccc2)c2ccccc2)CC1)c1ccc(F)cc1 (stereo not drawn),IC50,DNA gyrase,> 500 µM
same,IC50,[1],> 333 µM
same,MIC,Staphylococcus aureus,128 µg/mL
CC(C)(C)c1ccc(C(O)CCCN2CCC(Cc3ccccc3)CC2)cc1 (stereo not drawn),IC50,DNA gyrase,> 333 µM
same,MIC,Staphylococcus aureus,> 256 µg/mL
CC(C)(C)c1ccc(C(O)CCN2CCC(C(O)(c3ccccc3)c3ccccc3)CC2)cc1 (stereo not drawn),IC50,DNA gyrase,133 µM
same,IC50,[1],333 µM
same,MIC,Staphylococcus aureus,8 µg/mL
OC(c1ccccc1)(c1ccccc1)C1CCN(Cc2ccc(-c3cccs3)cc2)CC1,MIC,Staphylococcus aureus,32 µg/mL
Cc1ccc(C(O)CCCN2CCC(C(O)(c3ccccc3)c3ccccc3)CC2)cc1 (stereo not drawn),IC50,DNA gyrase,> 500 µM
same,IC50,[1],> 333 µM
same,MIC,Staphylococcus aureus,128 µg/mL
OC(c1ccccc1)(c1ccccc1)C1CCN(CCc2ccc(-c3cccnc3)cc2)CC1,IC50,DNA gyrase,250 µM
same,IC50,[1],280 µM
same,MIC,Staphylococcus aureus,32 µg/mL
CC(C)(C)c1ccc(C(O)CCCN2CCC(C(c3ccccc3)c3ccccc3)CC2)cc1 (stereo not drawn),MIC,Staphylococcus aureus,8 µg/mL
CC(C)(C)c1ccc(C(O)CCCN2CCN(C(c3ccccc3)c3ccccc3)CC2)cc1 (stereo not drawn) [TRENIZINE],MIC,Staphylococcus aureus,> 256 µg/mL
Cc1ccc(CN2CCC(C(O)(c3ccccc3)c3ccccc3)CC2)cc1,MIC,Staphylococcus aureus,128 µg/mL
CC(C)(C(=O)O)c1ccc(C(O)CCCN2CCC(C(O)(c3ccccc3)c3ccccc3)CC2)cc1 (stereo not drawn) [FEXOFENADINE],IC50,DNA gyrase,> 500 µM
same,IC50,[1],> 333 µM
same,MIC,Staphylococcus aureus,> 256 µg/mL
CC(C)(C)c1ccc(CN2CCC(C(O)(c3ccccc3)c3ccccc3)CC2)cc1,IC50,DNA gyrase,90 µM
same,IC50,[1],213 µM
OC(c1ccccc1)(c1ccccc1)C1CCN(Cc2cccc(F)c2)CC1,MIC,Staphylococcus aureus,128 µg/mL
CC(C)(C)c1ccc(C(N)CCCN2CCC(C(O)(c3ccccc3)c3ccccc3)CC2)cc1 (stereo not drawn),IC50,[1],> 333 µM
same,MIC,Staphylococcus aureus,16 µg/mL
CC(C)(C)c1ccc([C@@H](O)CCCN2CCC(C(O)(c3ccccc3)c3ccccc3)CC2)cc1,IC50,[1],100 µM
OC(c1ccccc1)(c1ccccc1)C1CCN(CCc2ccc(Cl)cc2)CC1,IC50,DNA gyrase,260 µM
same,IC50,[1],267 µM
same,MIC,Staphylococcus aureus,32 µg/mL
CC(C)(C)c1ccc(C(=O)CCN2CCC(C(O)(c3ccccc3)c3ccccc3)CC2)cc1,IC50,DNA gyrase,90 µM
same,IC50,[1],133 µM
same,MIC,Staphylococcus aureus,32 µg/mL
N#Cc1ccccc1CN1CCC(C(O)(c2ccccc2)c2ccccc2)CC1,MIC,Staphylococcus aureus,> 256 µg/mL
CN(C)c1ccc(CCN2CCC(C(O)(c3ccccc3)c3ccccc3)CC2)cc1,IC50,DNA gyrase,> 333 µM
same,MIC,Staphylococcus aureus,> 256 µg/mL
OC(c1ccccc1)(c1ccccc1)C1CCN(Cc2ccc(-c3ccco3)cc2)CC1,MIC,Staphylococcus aureus,32 µg/mL
CC(C)(C)c1ccc([C@H](O)CCCN2CCC(C(O)(c3ccccc3)c3ccccc3)CC2)cc1 [R-TERFENADINE],IC50,[1],110 µM
CC1(c2ccc(CCN3CCC(C(O)(c4ccccc4)c4ccccc4)CC3)cc2)COC1,IC50,DNA gyrase,> 333 µM
same,MIC,Staphylococcus aureus,> 256 µg/mL
CC(C)(C)c1ccc(C(=O)CCCN2CCC(C(O)(c3ccccc3)c3ccccc3)CC2)cc1 [TERFENADONE],IC50,[1],110 µM
same,MIC,Staphylococcus aureus,8 µg/mL
Oc1ccccc1CN1CCC(C(O)(c2ccccc2)c2ccccc2)CC1,MIC,Staphylococcus aureus,64 µg/mL
O=C(O)c1cccc(CN2CCC(C(O)(c3ccccc3)c3ccccc3)CC2)c1,MIC,Staphylococcus aureus,> 256 µg/mL
OC(c1ccccc1)(c1ccccc1)C1CCN(Cc2ccc(C(F)(F)F)cc2)CC1,MIC,Staphylococcus aureus,> 256 µg/mL
OC(CCCN1CCC(C(O)(c2ccccc2)c2ccccc2)CC1)c1ccc(-c2ccccc2)cc1 (stereo not drawn),IC50,DNA gyrase,13 µM
same,IC50,[1],100 µM
same,MIC,Staphylococcus aureus,8 µg/mL
OC(c1ccccc1)(c1ccccc1)C1CCN(Cc2cccc(C(F)(F)F)c2)CC1,MIC,Staphylococcus aureus,> 256 µg/mL
COC(=O)c1cccc(CN2CCC(C(O)(c3ccccc3)c3ccccc3)CC2)c1,MIC,Staphylococcus aureus,> 256 µg/mL
OC(c1ccccc1)(c1ccccc1)C1CCN(CCc2ccc(-c3ccncc3)cc2)CC1,IC50,DNA gyrase,93 µM
same,IC50,[1],227 µM
same,MIC,Staphylococcus aureus,32 µg/mL
COc1ccc(CN2CCC(C(O)(c3ccccc3)c3ccccc3)CC2)cc1,MIC,Staphylococcus aureus,128 µg/mL
CC(C)(C)c1ccccc1CN1CCC(C(O)(c2ccccc2)c2ccccc2)CC1,MIC,Staphylococcus aureus,> 256 µg/mL
Cc1ccccc1CN1CCC(C(O)(c2ccccc2)c2ccccc2)CC1,MIC,Staphylococcus aureus,128 µg/mL
OC(c1ccccc1)(c1ccccc1)C1CCN(Cc2ccc(-c3ccsc3)cc2)CC1,MIC,Staphylococcus aureus,16 µg/mL
CC(C)(C)c1ccc(C(O)CCCCN2CCC(C(O)(c3ccccc3)c3ccccc3)CC2)cc1 (stereo not drawn),IC50,DNA gyrase,100 µM
same,IC50,[1],133 µM
same,MIC,Staphylococcus aureus,16 µg/mL
OC(CCCN1CCC(C(O)(c2ccccc2)c2ccccc2)CC1)c1ccccc1 (stereo not drawn),IC50,DNA gyrase,> 500 µM
same,IC50,[1],> 333 µM
same,MIC,Staphylococcus aureus,> 256 µg/mL
OC(c1ccccc1)(c1ccccc1)C1CCN(CCc2ccc(C(F)(F)F)cc2)CC1,IC50,DNA gyrase,17 µM
same,IC50,[1],> 333 µM
same,MIC,Staphylococcus aureus,16 µg/mL
COC(=O)c1ccc(CN2CCC(C(O)(c3ccccc3)c3ccccc3)CC2)cc1,MIC,Staphylococcus aureus,> 256 µg/mL
CC(C)(C)c1ccc(C(=O)N2CCC(C(O)(c3ccccc3)c3ccccc3)CC2)cc1,IC50,DNA gyrase,93 µM
same,IC50,[1],> 333 µM
same,MIC,Staphylococcus aureus,> 256 µg/mL
Cc1cccc(CN2CCC(C(O)(c3ccccc3)c3ccccc3)CC2)c1,MIC,Staphylococcus aureus,128 µg/mL
OC(c1ccccc1)(c1ccccc1)C1CCN(CCc2ccc(-c3ccccc3)cc2)CC1,IC50,DNA gyrase,80 µM
same,IC50,[1],133 µM
same,MIC,Staphylococcus aureus,8 µg/mL
O=C(O)c1ccc(CN2CCC(C(O)(c3ccccc3)c3ccccc3)CC2)cc1,MIC,Staphylococcus aureus,> 256 µg/mL
Nc1ccc(CCN2CCC(C(O)(c3ccccc3)c3ccccc3)CC2)cc1,IC50,DNA gyrase,93 µM
same,IC50,[1],> 333 µM
same,MIC,Staphylococcus aureus,> 256 µg/mL
CC(C)(C)c1ccc(CCCN2CCC(C(O)(c3ccccc3)c3ccccc3)CC2)cc1,IC50,DNA gyrase,93 µM
same,IC50,[1],100 µM
same,MIC,Staphylococcus aureus,8 µg/mL
COc1ccc(CCN2CCC(C(O)(c3ccccc3)c3ccccc3)CC2)cc1,IC50,DNA gyrase,> 333 µM
same,MIC,Staphylococcus aureus,> 256 µg/mL
OC(c1ccccc1)(c1ccccc1)C1CCN(Cc2ccc(-n3cccc3)cc2)CC1,MIC,Staphylococcus aureus,32 µg/mL
CC(C)(C)c1ccccc1CCN1CCC(C(O)(c2ccccc2)c2ccccc2)CC1,MIC,Staphylococcus aureus,16 µg/mL
OC(c1ccccc1)(c1ccccc1)C1CCN(Cc2ccc(-c3ccoc3)cc2)CC1,MIC,Staphylococcus aureus,32 µg/mL
N#Cc1cccc(CN2CCC(C(O)(c3ccccc3)c3ccccc3)CC2)c1,MIC,Staphylococcus aureus,> 256 µg/mL
Oc1cccc(CN2CCC(C(O)(c3ccccc3)c3ccccc3)CC2)c1,MIC,Staphylococcus aureus,> 256 µg/mL
COC(=O)c1ccccc1CN1CCC(C(O)(c2ccccc2)c2ccccc2)CC1,MIC,Staphylococcus aureus,> 256 µg/mL
COc1cccc(CN2CCC(C(O)(c3ccccc3)c3ccccc3)CC2)c1,MIC,Staphylococcus aureus,128 µg/mL
OC(c1ccccc1)(c1ccccc1)C1CCN(Cc2ccccc2F)CC1,MIC,Staphylococcus aureus,> 256 µg/mL
COc1ccccc1CN1CCC(C(O)(c2ccccc2)c2ccccc2)CC1,MIC,Staphylococcus aureus,128 µg/mL
CC(C)(C)c1ccc(CCN2CCC(C(O)(c3ccccc3)c3ccccc3)CC2)cc1,IC50,DNA gyrase,93 µM
same,IC50,[1],147 µM
same,MIC,Staphylococcus aureus,8 µg/mL
Oc1ccc(CN2CCC(C(O)(c3ccccc3)c3ccccc3)CC2)cc1,MIC,Staphylococcus aureus,128 µg/mL
CC(C)(C)c1ccc(C(=O)CN2CCC(C(O)(c3ccccc3)c3ccccc3)CC2)cc1,IC50,[1],247 µM
same,MIC,Staphylococcus aureus,> 256 µg/mL
OC(CCCN1CCC(C(O)(c2ccccc2)c2ccccc2)CC1)c1ccc(Br)cc1 (stereo not drawn),IC50,DNA gyrase,> 500 µM
same,IC50,[1],> 333 µM
same,MIC,Staphylococcus aureus,32 µg/mL
OC(c1ccccc1)(c1ccccc1)C1CCN(Cc2ccccc2-c2ccccc2)CC1,MIC,Staphylococcus aureus,> 256 µg/mL
N#Cc1ccc(CN2CCC(C(O)(c3ccccc3)c3ccccc3)CC2)cc1,MIC,Staphylococcus aureus,> 256 µg/mL
OC(c1ccccc1)(c1ccccc1)C1CCN(CCc2ccc(Br)cc2)CC1,IC50,DNA gyrase,247 µM
same,IC50,[1],260 µM
same,MIC,Staphylococcus aureus,16 µg/mL
CC(C)(C)c1ccc(C(O)CCCN2CCC(C(O)c3ccccc3)CC2)cc1 (stereo not drawn),IC50,DNA gyrase,> 333 µM
same,MIC,Staphylococcus aureus,> 256 µg/mL
CC(C)(C)c1ccc(CCCCN2CCC(C(O)(c3ccccc3)c3ccccc3)CC2)cc1,IC50,DNA gyrase,93 µM
same,IC50,[1],320 µM
same,MIC,Staphylococcus aureus,8 µg/mL
CC(C)(C)c1ccc(CCN2CCC(C(O)(c3ccccc3)c3ccccc3)CC2)cn1,IC50,DNA gyrase,> 333 µM
same,MIC,Staphylococcus aureus,64 µg/mL
COC(=O)C(C)(C)c1ccc(C(O)CCCN2CCC(C(O)(c3ccccc3)c3ccccc3)CC2)cc1 (stereo not drawn),IC50,DNA gyrase,> 500 µM
same,IC50,[1],> 333 µM
same,MIC,Staphylococcus aureus,> 256 µg/mL
O=[N+]([O-])c1ccc(CCN2CCC(C(O)(c3ccccc3)c3ccccc3)CC2)cc1,IC50,DNA gyrase,263 µM
same,IC50,[1],> 333 µM
same,MIC,Staphylococcus aureus,64 µg/mL
OC(c1ccccc1)(c1ccccc1)C1CCN(Cc2ccc(F)cc2)CC1,MIC,Staphylococcus aureus,> 256 µg/mL
CC(C)(C)c1cccc(CN2CCC(C(O)(c3ccccc3)c3ccccc3)CC2)c1,MIC,Staphylococcus aureus,32 µg/mL
CC(C)(C)c1cccc(CCN2CCC(C(O)(c3ccccc3)c3ccccc3)CC2)c1,IC50,DNA gyrase,93 µM
same,IC50,[1],> 333 µM
same,MIC,Staphylococcus aureus,16 µg/mL
O=C(O)c1ccc(C(O)CCCN2CCC(C(O)(c3ccccc3)c3ccccc3)CC2)cc1 (stereo not drawn),IC50,DNA gyrase,> 500 µM
same,IC50,[1],> 333 µM
same,MIC,Staphylococcus aureus,> 256 µg/mL
CC(C)(C)c1ccc(C(O)CCCN2CCC(=C(c3ccccc3)c3ccccc3)CC2)cc1 (stereo not drawn),MIC,Staphylococcus aureus,> 256 µg/mL
CC(C)c1ccc(CN2CCC(C(O)(c3ccccc3)c3ccccc3)CC2)cc1,MIC,Staphylococcus aureus,32 µg/mL
COc1ccc(C(O)CCCN2CCC(C(O)(c3ccccc3)c3ccccc3)CC2)cc1 (stereo not drawn),IC50,DNA gyrase,> 500 µM
same,IC50,[1],> 333 µM
same,MIC,Staphylococcus aureus,> 256 µg/mL
OC(c1ccccc1)(c1ccccc1)C1CCN(CCc2ccc(F)cc2)CC1,IC50,DNA gyrase,> 333 µM
same,MIC,Staphylococcus aureus,128 µg/mL
OC(c1ccccc1)(c1ccccc1)C1CCN(Cc2ccccc2C(F)(F)F)CC1,MIC,Staphylococcus aureus,> 256 µg/mL

# From ChEMBL document CHEMBL3351553 (J Med Chem, 2014)
